# Sampled rows, rich in hits. Any-hit rate of the full collection: about 2.3%.
# TRPC6 act: activators of mouse TRPC6 channel | Q61143 | HEK293-TRPC6 membrane potential dye fluorescence; active compounds read high | B-score at 10 µM | hit rate 0.13% among 310,000 | AID 2550;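 active = B-score of the integrated fluorescence ratio above library mean plus 3 SD, and starting fluorescence ratio within library mean plus 5 SD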;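 note: higher score means more depolarization so channel activation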
# Target sequence (Q61143 whole entry, looked up): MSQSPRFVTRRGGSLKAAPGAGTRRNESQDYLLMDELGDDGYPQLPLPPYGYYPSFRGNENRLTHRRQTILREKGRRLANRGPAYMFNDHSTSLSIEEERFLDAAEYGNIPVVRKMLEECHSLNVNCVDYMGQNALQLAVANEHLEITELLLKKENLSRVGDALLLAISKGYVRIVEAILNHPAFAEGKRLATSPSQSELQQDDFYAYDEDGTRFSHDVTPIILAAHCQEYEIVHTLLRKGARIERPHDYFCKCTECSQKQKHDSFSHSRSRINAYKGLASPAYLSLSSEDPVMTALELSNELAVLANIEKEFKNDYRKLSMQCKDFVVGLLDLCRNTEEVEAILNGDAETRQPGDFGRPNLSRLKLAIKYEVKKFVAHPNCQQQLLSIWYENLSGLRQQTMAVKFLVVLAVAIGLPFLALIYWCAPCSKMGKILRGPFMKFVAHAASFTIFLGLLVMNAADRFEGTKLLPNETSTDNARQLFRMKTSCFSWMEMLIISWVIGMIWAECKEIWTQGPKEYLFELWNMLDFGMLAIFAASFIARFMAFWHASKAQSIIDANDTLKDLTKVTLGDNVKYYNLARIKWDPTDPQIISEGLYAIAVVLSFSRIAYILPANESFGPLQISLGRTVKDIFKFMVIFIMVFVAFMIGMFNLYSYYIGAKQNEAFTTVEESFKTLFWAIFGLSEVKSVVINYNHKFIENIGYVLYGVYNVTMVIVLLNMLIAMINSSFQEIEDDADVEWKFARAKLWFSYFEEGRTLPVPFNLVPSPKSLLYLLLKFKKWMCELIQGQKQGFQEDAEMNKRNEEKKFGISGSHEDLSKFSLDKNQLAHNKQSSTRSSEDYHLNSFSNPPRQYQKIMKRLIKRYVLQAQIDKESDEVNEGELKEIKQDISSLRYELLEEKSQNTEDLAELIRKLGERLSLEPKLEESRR
# TRPC4 PAM: allosteric potentiators of mouse TRPC4 channel; Q9QUQ5; HEK293 TRPC4beta/mu-opioid, DAMGO EC20, Fluo-4 Ca2+ flux; active compounds read high; B-score at 10 µM; hit rate 0.42% among 310,000; AID 2227;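 active = B-score of calcium response area above 5 SD of library B-scores, with initial fluorescence ratio within 5 SD of library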;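 note: B-score of integrated fluorescence ratio over time as area under calcium response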
# TRPC4 agonist: activators of mouse TRPC4 channel | HEK293 TRPC4beta/mu-opioid, Fluo4 calcium fluorescence; active compounds read high | B-score at 10 µM | hit rate 0.49% among 310,000 | AID 2237;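 active = B-score above 5 SD of library B-scores, and initial fluorescence ratio not above library mean plus 5 SD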;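 note: positive B-score marks a calcium rise read as TRPC4 activation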
#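 Assay system: HEK293 cells stably co-expressing mouse TRPC4beta and mu-opioid receptor / Timing: Fluo4 dye loading 45 min at room temperature, 110 s recording / Signal: Fluo4 calcium-sensitive dye fluorescence, kinetic, 1 Hz baseline / Read-out: integrated baseline-normalised fluorescence ratio, converted to per-well B score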
# TRPC6 inhibitor: blocks the mouse TRPC6 cation channel; B-score at 10 µM; Q61143; AID 2553; HEK293-TRPC6, membrane potential dye, ACh-evoked depolarization; active compounds read low; hit rate 1.1% among 310,000;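 active = B-score under library mean minus 3 SD, initial fluorescence not abnormally high, positive integrated signal ratio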;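 note: B-score derived from integrated fluorescence ratio over the kinetic read; more negative B-score means stronger inhibition of depolarization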
# TRPC4 block: TRPC4 (mouse) channel inhibition. HEK293 TRPC4beta/mu-opioid, DAMGO-evoked Fluo4 calcium flux; active compounds read low. hit rate 0.39% among 300,000. Q9QUQ5. B-score at 10 µM;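 active = B-score over 3 SD under the library average, no early fluorescence shift, positive overall ratio signal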
#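 Assay system: HEK293 cells with stable TRPC4beta plus mu-opioid receptor expression. Dosing: single dose. Measured by: Fluo4 Ca2+ flux fluorescence. Also added: DAMGO in two steps, submaximal then maximal. Read-out: B score from integrated Fluo4 fluorescence ratio.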
# DNA FID counter: fluorescent intercalator displacement, NS3 helicase counter-screen; inhibition, % at 7.9 µM; hit rate 0.17% among 290,000; DNA fluorescent intercalator displacement, fluorescence; AID 1845; in the data active = inhibition above about 37%;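 note: 0% = vehicle and 100% = reference compound; higher means more ethidium bromide displaced from hairpin DNA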
# * hit, by the source's call; i = inactive; / = no result given; ! = not confirmed by another sample.
SMILES,TRPC6 act,TRPC4 PAM,TRPC4 agonist,TRPC6 inhibitor,TRPC4 block,DNA FID counter
O=S(=O)(c1ccc(C(F)(F)F)cc1)N1CCN(CCc2ccccc2)CC1,i,i,i,i,i,-20
COc1ccc(CNCCC(c2ccc(F)cc2)c2ccc(OC(C)C)cc2)cc1OC (configuration not stated),i,i,46*,i,i,38*
COc1ccc2[nH]cc(CCNC(=O)C3CCCCC3)c2c1,i,i,i,i,i,-9
CC(=O)NC(CC(=O)NCC(c1ccco1)N(C)C)c1ccccc1 (configuration not stated),i,i,92*,i,i,0
O=C(NCc1ccccc1)C1COc2ccccc2O1 (configuration not stated),i,i,i,i,i,4
CCN(CC)CCN(C(=O)c1ccc2c(c1)OCCO2)c1nc2ccc(C)cc2s1,i,i,i,i,i,9
O=C1c2ccccc2-c2onc3ccc(N4CCCC4)c1c23,i,i,i,i,i,47*
Cc1cc(S(=O)(=O)Nc2noc3ccccc23)ccc1F,i,i,i,i,i,-10
CCOC(=O)C1(Cc2cccc(OC)c2)CCN(Cc2ccc3c(c2)OCCO3)CC1,i,i,56*,i,i,9
CCOC(=O)c1sc2nc(N3CCOCC3)c3c(c2c1N)CCN(C)C3,i,i,i,-7*,i,11
CC1CCCC(C)N1C(=O)COC(=O)CNC(=O)c1ccc(Cl)cc1Cl (configuration not stated),i,i,i,i,i,/
CCCC/C(C)=N/NC(=O)Nc1ccccc1,i,i,74*,i,i,0
NS(=O)(=O)c1cccc(C(=O)NC2CCSc3ccccc32)c1 (configuration not stated),i,i,i,i,i,-14
CSCC(C)N1CCC(Oc2cccc(C(=O)NCc3ccccn3)c2)CC1 (configuration not stated),i,i,i,-5.7*,i,1
COc1ccc(C2=C(CN(C)C)C(c3ccccc3)c3ccccc3O2)cc1 (configuration not stated),i,i,i,i,i,46*!
COc1ccc(C(CNC(=O)c2ccc(S(=O)(=O)N(C)C)cc2)N(C)C)cc1 (configuration not stated),i,i,242*,i,i,6
CCn1c(=O)c2cc(C(=O)N(C)c3cc(C)ccc3OC)sc2c2ccccc21,i,i,i,i,-6*,-14
CCN(CC)CCNCC1C(=O)O[C@@H]2C[C@@]3(C)CCC[C@H](C)C3=C[C@H]12 (some centres not stated),i,11*,i,i,i,-1
COc1ccc(C(CNC(=O)c2cc(C)on2)N(C)C)cc1 (configuration not stated),i,i,84*,i,i,-3
CC(OC(=O)COc1ccccc1Cc1ccccc1)C(=O)N(C)c1ccccc1 (configuration not stated),i,i,i,i,i,/
COc1ccc(C(CNC(=O)Cc2ccc3ccccc3c2)N(C)C)cc1 (configuration not stated),i,i,135*,i,-6*,6
COc1ccccc1CNC(=O)C12CC3CC(CC(C3)C1)C2,i,i,i,i,i,-29
CCCn1c(SC(C)C(=O)NCC2CCCO2)nc2sc(CC)cc2c1=O (configuration not stated),i,i,i,i,i,-39
COc1ccc(C(=O)/C(C#N)=N/Nc2ccccc2[N+](=O)[O-])cc1,i,i,i,i,i,9
COc1ccc(C(=O)NC2CCN(CC(=O)NC3CCCCC3)CC2)cc1,i,i,i,i,-6*,-6
SMILES,TRPC6 act,TRPC4 PAM,TRPC4 agonist,TRPC6 inhibitor,TRPC4 block,DNA FID counter
CCOc1ccc(CN2CCNC(=O)C2CC(=O)NCCc2ccccn2)cc1 (configuration not stated),i,i,112*,i,i,-13
Nc1[nH]c(=O)nc(Nc2ccccc2)c1N=O,i,i,i,i,i,/
Cc1ccc(OCC(=O)N(C)CCc2ccccn2)cc1,i,i,89*,i,i,3
CC(=O)Nc1ccc(S(=O)(=O)N2CCC(C(N)=O)(N3CCCCC3)CC2)cc1,i,i,i,i,i,-2
CCCCN(CC)CCCNC(=O)c1cn(C)c2ccc(S(=O)(=O)N(C)C3CCCCC3)cc2c1=O,i,12*,i,i,i,26
CNC(=S)N1N=C(c2ccc(C)cc2)CC1c1ccc(OC)c(OC)c1 (configuration not stated),i,i,i,i,i,-4
Cc1ccc(Nc2c(N)c(=O)oc3ccccc23)cc1,i,31*,i,i,i,-2
Cc1ccc(NS(=O)(=O)c2ccc(NS(=O)(=O)c3cccs3)cc2)cc1,i,16*,i,i,i,0
Cc1ccc(C)c(N2C(=O)c3ccc(C(=O)OCC(=O)c4c(N)n(C)c(=O)n(C)c4=O)cc3C2=O)c1,i,11*,i,i,i,0
O=C(Cc1ccccn1)c1ccc(F)cc1,i,i,i,i,i,/
CC(Oc1ccc(F)cc1)C(=O)Oc1ccc(N(C)S(=O)(=O)c2ccccc2)cc1 (configuration not stated),i,i,i,i,i,/
COCCNC(=O)/C(C#N)=C/c1cc(C(C)C)c(OC)cc1C,i,17*,i,i,i,-27
CC(Sc1n[nH]c(N)n1)C(=O)NC1CCCCC1C (configuration not stated),i,i,i,i,i,-4
COCCCN(C(=O)Cc1csc(-c2cccc(Cl)c2)n1)c1c(N)n(Cc2ccccc2)c(=O)[nH]c1=O,i,i,i,i,i,/
COc1ccc(C(=O)NC2CCN(CC(=O)N3CCCCC3)CC2)cc1,i,i,i,i,i,-6
CCCCC1C2=C(CC(C)(C)CC2=O)OC2=C1C(=O)CC(C)(C)C2,i,14*,i,i,i,-25
N=c1c2c(-c3ccccc3)c(-c3ccccc3)n(Cc3ccccc3)c2ncn1CCO,i,i,i,i,i,37*
O=C(CNC(=O)c1ccc(Br)o1)NCC(=O)OCc1ccccc1,i,i,i,i,i,/
O=C1CCC([N+](=O)[O-])C(C2CC=CCC2)N1 (configuration not stated),i,i,i,i,i,/
O=C(COc1ccc(Br)cc1Br)NNC(=O)c1cccs1,i,i,i,i,i,-10
COCCCn1c(=NC(=O)c2ccncc2)c(C#N)cc2c(=O)n3cccc(C)c3nc21,i,i,i,i,i,-10
CCCn1c(=N)c(C#N)cc2c(=O)n3cccc(C)c3nc21,i,i,i,i,i,6

# Screening results deposited in PubChem BioAssay by several laboratories.
